From ChEMBL document CHEMBL1132220 (J Med Chem, 1999) come the findings set out here.

In the first assay the target is Somatostatin receptor. Put plainly: Antagonism of in vitro SRIF inhibition of GH release in rat in vitro pituitary cell assay. Format: functional, cell-based. To be noted: pituitary gland cell. Summed up: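 Dispersed adult male rat anterior pituitary cells (trypsin/DNase), about 200 000 cells/well, cultured 4–5 days at 37 °C. GH measured by double-antibody RIA. IC50 versus SRIF, mean ± SEM of n dose–response curves.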
One may read the IC50 as the point on the concentration scale where inhibition reaches its midpoint. Regarding `NCCCC[C@@H]1NC(=O)[C@@H](Cc2c[nH]c3ccccc23)NC(=O)[C@H](Cc2cccnc2)NC(=O)[C@@H](NC(=O)[C@@H](N)Cc2ccc3ccccc3c2)CSSC[C@@H](C(=O)N[C@@H](Cc2ccc3ccccc3c2)C(N)=O)NC(=O)CNC1=O`, the IC50 was 1510 nM. On the same count and under the same terms, as for `CC(C)[C@@H]1NC(=O)[C@H](CCCCN)NC(=O)[C@@H](Cc2c[nH]c3ccccc23)NC(=O)[C@H](Cc2ccc(O)c(I)c2)NC(=O)C(NC(=O)[C@@H](N)Cc2ccc3ccccc3c2)CSSCC(C(=O)N[C@@H](Cc2ccc3ccccc3c2)C(N)=O)NC1=O` (stereo in doubt), the figure is 20 nM; as for `C[C@@H](O)[C@@H]1NC(=O)[C@H](CCCCN)NC(=O)[C@@H](Cc2c[nH]c3ccccc23)NC(=O)[C@H](Cc2ccccc2)NC(=O)[C@@H](NC(=O)[C@@H](N)Cc2ccc(Cl)cc2)CSSC[C@@H](C(=O)N[C@@H](Cc2ccc3ccccc3c2)C(N)=O)NC1=O`, 1.4 nM; as for `CC(C)[C@H]1NC(=O)[C@H](CCCCN)NC(=O)[C@@H](Cc2c[nH]c3ccccc23)NC(=O)[C@H](Cc2cccnc2)NC(=O)[C@@H](NC(=O)[C@@H](N)Cc2ccc(Cl)cc2)CSSC[C@H](C(=O)N[C@@H](Cc2ccc(Cl)cc2)C(N)=O)NC1=O`, 3 nM. On the same count and under the same terms, next, `CC(C)(C)C[C@@H]1NC(=O)[C@H](CCCCN)NC(=O)[C@@H](Cc2c[nH]c3ccccc23)NC(=O)[C@H](Cc2cccnc2)NC(=O)C(NC(=O)[C@@H](N)Cc2ccc(Cl)cc2)CSSCC(C(=O)N[C@@H](Cc2ccc3ccccc3c2)C(N)=O)NC1=O` (stereo in doubt): 125 nM; `CC(C)[C@H]1NC(=O)[C@H](CCCCN)NC(=O)[C@@H](Cc2c[nH]c3ccccc23)NC(=O)[C@H](Cc2cccnc2)NC(=O)[C@@H](NC(=O)[C@@H](N)Cc2ccc3ccccc3c2)CSSC[C@H](C(=O)N[C@H](C(N)=O)C(c2ccccc2)c2ccccc2)NC1=O`: 91 nM; `CC[C@H](C)[C@H]1NC(=O)[C@H](CCCCN)NC(=O)[C@@H](Cc2c[nH]c3ccccc23)NC(=O)[C@H](Cc2ccc(O)cc2)NC(=O)[C@@H](NC(=O)[C@@H](N)Cc2ccc(-c3ccccc3)cc2)CSSC[C@@H](C(=O)N[C@@H](Cc2ccc(-c3ccccc3)cc2)C(N)=O)NC1=O`: 2110 nM. On the same count and under the same terms, next, `CC(C)[C@H]1NC(=O)[C@H](CCCCN)NC(=O)[C@@H](Cc2c[nH]c3ccccc23)NC(=O)[C@H](Cc2cccnc2)NC(=O)[C@@H](NC(=O)[C@@H](N)Cc2ccc3ccccc3c2)CSSC[C@H](C(=O)N[C@@H](Cc2ccc(F)cc2)C(N)=O)NC1=O`: 150 nM.

With `CC(C)[C@H]1NC(=O)[C@H](CCCCN)NC(=O)[C@@H](Cc2c[nH]c3ccccc23)NC(=O)[C@H](Cc2cccnc2)NC(=O)[C@@H](NC(=O)[C@@H](N)Cc2ccc3ccccc3c2)CSSC[C@H](C(=O)N[C@@H](Cc2ccc3ccccc3c2)C(N)=O)NC1=O`, the 50% inhibitory concentration (IC50) was determined as 15 nM. Against the preceding molecule, the IC50 is about 10-fold lower. As for `CC(C)[C@H]1NC(=O)[C@H](CCCCN)NC(=O)[C@@H](Cc2c[nH]c3ccccc23)NC(=O)[C@H](Cc2cccnc2)NC(=O)[C@@H](NC(=O)[C@@H](N)Cc2ccc(F)cc2)CSSC[C@H](C(=O)N[C@@H](Cc2ccc(F)cc2)C(N)=O)NC1=O`, the IC50 came to 87 nM. On the same count and under the same terms, next, `CC(C)[C@H]1NC(=O)[C@H](CCCCN)NC(=O)[C@@H](Cc2c[nH]c3ccccc23)NC(=O)[C@H](Cc2cccnc2)NC(=O)[C@@H](NC(=O)[C@H](N)Cc2ccc(F)cc2)CSSC[C@H](C(=O)N[C@H](Cc2ccc(F)cc2)C(N)=O)NC1=O`: 74 nM; `CC(C)[C@H]1NC(=O)[C@H](CCCCN)NC(=O)[C@@H](Cc2c[nH]c3ccccc23)NC(=O)[C@H](Cc2cccnc2)NC(=O)[C@@H](NC(=O)[C@@H](N)Cc2ccccc2F)CSSC[C@H](C(=O)N[C@@H](Cc2ccccc2F)C(N)=O)NC1=O`: 114 nM; `CC(C)[C@H]1NC(=O)[C@H](CCCCN)NC(=O)[C@@H](Cc2c[nH]c3ccccc23)NC(=O)[C@H](Cc2c[nH]cn2)NC(=O)C(NC(=O)[C@@H](N)Cc2cccc(F)c2)CSSCC(C(=O)N[C@@H](Cc2cccc(F)c2)C(N)=O)NC1=O` (stereo in doubt): 137 nM. The same measure, in the same setting: as for `CC(C)[C@H]1NC(=O)[C@H](CCCCN)NC(=O)[C@@H](Cc2c[nH]c3ccccc23)NC(=O)[C@H](Cc2c[nH]cn2)NC(=O)C(NC(=O)[C@@H](N)Cc2ccccc2F)CSSCC(C(=O)N[C@@H](Cc2ccccc2F)C(N)=O)NC1=O` (stereo in doubt), the figure is 393 nM; as for `CC(C)[C@H]1NC(=O)[C@H](CCCCN)NC(=O)[C@@H](Cc2c[nH]c3ccccc23)NC(=O)[C@H](Cc2c[nH]cn2)NC(=O)C(NC(=O)[C@@H](N)Cc2ccc(F)cc2)CSSCC(C(=O)N[C@@H](Cc2ccc(F)cc2)C(N)=O)NC1=O` (stereo in doubt), 105 nM.

For `CC(C)[C@H]1NC(=O)[C@H](CCCCN)NC(=O)[C@@H](Cc2c[nH]c3ccccc23)NC(=O)[C@H](Cc2c[nH]cn2)NC(=O)C(NC(=O)[C@@H](N)Cc2c(F)c(F)c(F)c(F)c2F)CSSCC(C(=O)N[C@@H](Cc2c(F)c(F)c(F)c(F)c2F)C(N)=O)NC1=O` (stereo in doubt), the IC50 is reported as 2410 nM.

`C[C@@H]1NC(=O)[C@H](CCCCN)NC(=O)[C@@H](Cc2c[nH]c3ccccc23)NC(=O)[C@H](Cc2cccnc2)NC(=O)[C@@H](NC(=O)[C@@H](N)Cc2ccc3ccccc3c2)CSSC[C@@H](C(=O)N[C@@H](Cc2ccc3ccccc3c2)C(N)=O)NC1=O` yielded an IC50 of 425 nM. For `C[C@@H](O)[C@@H]1NC(=O)[C@H](CCCCN)NC(=O)[C@@H](Cc2c[nH]c3ccccc23)NC(=O)[C@H](Cc2ccc(O)cc2)NC(=O)[C@H](NC(=O)[C@@H](N)Cc2ccc(Cl)cc2)CSSC[C@@H](C(=O)N[C@@H](Cc2ccc3ccccc3c2)C(N)=O)NC1=O`, the IC50 is listed as 1.1 nM. In turn, `CC(C)[C@H]1NC(=O)[C@H](CCCCN)NC(=O)[C@@H](Cc2c[nH]c3ccccc23)NC(=O)[C@H](Cc2cccnc2)NC(=O)[C@@H](NC(=O)[C@@H](N)Cc2cccc(F)c2)CSSC[C@H](C(=O)N[C@@H](Cc2cccc(F)c2)C(N)=O)NC1=O` registered a concentration for half-maximal inhibition (IC50) of 77 nM. On the same count and under the same terms, as for `CC(C)[C@H]1NC(=O)[C@H](CCCCN)NC(=O)[C@@H](Cc2c[nH]c3ccccc23)NC(=O)[C@H](Cc2cccnc2)NC(=O)[C@@H](NC(=O)[C@@H](N)Cc2ccc(I)cc2)CSSC[C@H](C(=O)N[C@@H](Cc2ccc(I)cc2)C(N)=O)NC1=O`, the figure is 4 nM.

A further assay deals with Somatostatin receptor type 2 (Homo sapiens, UniProt P30874). Description: The compound was tested for binding affinity against human Somatostatin receptor type 2.
Somatostatin receptor type 2, sequence (P30874 whole entry): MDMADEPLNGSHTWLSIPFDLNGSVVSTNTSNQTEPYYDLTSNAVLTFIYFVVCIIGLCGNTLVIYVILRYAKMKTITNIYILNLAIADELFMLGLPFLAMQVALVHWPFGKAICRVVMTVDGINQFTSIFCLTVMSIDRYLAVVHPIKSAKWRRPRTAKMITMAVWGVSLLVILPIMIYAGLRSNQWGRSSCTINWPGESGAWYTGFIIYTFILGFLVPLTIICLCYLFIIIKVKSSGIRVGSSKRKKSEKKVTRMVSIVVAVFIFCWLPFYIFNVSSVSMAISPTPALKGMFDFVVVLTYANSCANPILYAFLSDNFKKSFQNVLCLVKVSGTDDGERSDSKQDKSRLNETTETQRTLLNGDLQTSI
Conditions: not given
Summed up: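 Membranes from CHO-K1 cells transfected with the cloned human sst2. Incubated 30 min at 37 °C with 0.05 nM [125I]MK-678 in HEPES pH 7.4 with BSA, MgCl2, Trasylol, bacitracin and PMSF. Filtration on PEI-soaked GF/C filters. Nonspecific binding defined with 1.0 μM SRIF. Mean ± SEM; single values are from one experiment.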
Usually Ki stands for the equilibrium dissociation constant of an inhibitor or competing ligand from its target. The low end stands for tighter binding, the high end for weaker binding. Take `C[C@@H](O)[C@@H]1NC(=O)[C@H](CCCCN)NC(=O)[C@@H](Cc2c[nH]c3ccccc23)NC(=O)[C@H](Cc2ccc(O)cc2)NC(=O)[C@H](NC(=O)[C@@H](N)Cc2ccc(Cl)cc2)CSSC[C@@H](C(=O)N[C@@H](Cc2ccc3ccccc3c2)C(N)=O)NC1=O`: the Ki amounted to 26 nM.

The target in another assay is Somatostatin receptor type 4 (Homo sapiens, UniProt P31391). Description: The compound was tested for binding affinity against human Somatostatin receptor type 4.
Somatostatin receptor type 4, sequence (P31391 whole entry): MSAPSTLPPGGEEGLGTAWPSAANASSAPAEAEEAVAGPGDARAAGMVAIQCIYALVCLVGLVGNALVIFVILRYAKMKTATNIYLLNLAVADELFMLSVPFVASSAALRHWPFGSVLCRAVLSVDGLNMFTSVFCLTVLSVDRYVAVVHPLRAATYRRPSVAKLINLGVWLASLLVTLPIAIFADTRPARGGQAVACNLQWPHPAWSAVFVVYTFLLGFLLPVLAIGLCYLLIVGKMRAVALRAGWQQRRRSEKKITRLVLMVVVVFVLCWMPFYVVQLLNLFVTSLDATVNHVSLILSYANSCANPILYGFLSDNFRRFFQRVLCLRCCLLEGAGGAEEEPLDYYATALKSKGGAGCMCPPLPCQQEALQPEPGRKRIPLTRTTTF
Conditions: not given
Summed up: (§1)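 CHO-K1 cells stably transfected (calcium phosphate) with cloned human sst3 or sst4. Membranes made in ice-cold 50 mM Tris-HCl, resuspended in 10 mM Tris-HCl, then incubated 30 min at 37 °C with 0.05 nM [125I]Tyr11-SRIF in HEPES pH 7.4 with BSA, MgCl2 and protease inhibitors. Filtered on GF/C; nonspecific binding with 1.0 µM SRIF. Mean ± SEM, or one experiment.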
For `C[C@@H](O)[C@@H]1NC(=O)[C@H](CCCCN)NC(=O)[C@@H](Cc2c[nH]c3ccccc23)NC(=O)[C@H](Cc2ccc(O)cc2)NC(=O)[C@H](NC(=O)[C@@H](N)Cc2ccc(Cl)cc2)CSSC[C@@H](C(=O)N[C@@H](Cc2ccc3ccccc3c2)C(N)=O)NC1=O`, the Ki is more than 1000 nM.

The target in a further assay is Somatostatin receptor type 1 (Homo sapiens, UniProt P30872). Put plainly: The compound was tested for binding affinity against human Somatostatin receptor type 1.
Somatostatin receptor type 1, sequence (P30872 whole entry): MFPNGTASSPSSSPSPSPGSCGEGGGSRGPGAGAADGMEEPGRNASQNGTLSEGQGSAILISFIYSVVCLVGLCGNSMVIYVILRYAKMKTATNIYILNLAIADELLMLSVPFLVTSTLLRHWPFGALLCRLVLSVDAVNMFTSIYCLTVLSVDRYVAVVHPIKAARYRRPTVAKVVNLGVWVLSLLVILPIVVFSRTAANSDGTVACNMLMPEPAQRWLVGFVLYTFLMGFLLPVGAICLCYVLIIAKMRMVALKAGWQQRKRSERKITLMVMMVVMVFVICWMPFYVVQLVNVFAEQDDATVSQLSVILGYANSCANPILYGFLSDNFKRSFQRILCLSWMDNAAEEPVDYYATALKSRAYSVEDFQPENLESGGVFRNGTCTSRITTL
Conditions: not given
Summed up: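 Membranes from CHO-K1 cells transfected with the cloned human receptor. Terminated by filtration on PEI-soaked GF/C filters. Nonspecific binding defined with 1.0 μM SRIF. Mean ± SEM; single values are from one experiment.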
As for `C[C@@H](O)[C@@H]1NC(=O)[C@H](CCCCN)NC(=O)[C@@H](Cc2c[nH]c3ccccc23)NC(=O)[C@H](Cc2ccc(O)cc2)NC(=O)[C@H](NC(=O)[C@@H](N)Cc2ccc(Cl)cc2)CSSC[C@@H](C(=O)N[C@@H](Cc2ccc3ccccc3c2)C(N)=O)NC1=O`, the Ki is more than 1000 nM.

For the next assay, the target named is Somatostatin receptor type 3 (Homo sapiens, UniProt P32745). Description: The compound was tested for binding affinity against human Somatostatin receptor type 3.
Somatostatin receptor type 3, sequence (P32745 whole entry): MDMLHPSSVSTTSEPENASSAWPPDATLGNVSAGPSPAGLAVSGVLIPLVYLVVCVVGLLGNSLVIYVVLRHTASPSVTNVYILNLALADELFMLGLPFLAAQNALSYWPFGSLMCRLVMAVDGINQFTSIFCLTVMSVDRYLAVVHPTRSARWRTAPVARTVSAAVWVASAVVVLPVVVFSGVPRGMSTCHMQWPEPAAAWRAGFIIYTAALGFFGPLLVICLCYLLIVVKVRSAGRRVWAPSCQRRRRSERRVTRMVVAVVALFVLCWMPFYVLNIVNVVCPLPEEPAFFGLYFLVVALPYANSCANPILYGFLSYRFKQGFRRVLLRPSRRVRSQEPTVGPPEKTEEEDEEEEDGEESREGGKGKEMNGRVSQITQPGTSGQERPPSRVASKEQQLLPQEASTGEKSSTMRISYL
Conditions: not given
Summed up: as §1
With `C[C@@H](O)[C@@H]1NC(=O)[C@H](CCCCN)NC(=O)[C@@H](Cc2c[nH]c3ccccc23)NC(=O)[C@H](Cc2ccc(O)cc2)NC(=O)[C@H](NC(=O)[C@@H](N)Cc2ccc(Cl)cc2)CSSC[C@@H](C(=O)N[C@@H](Cc2ccc3ccccc3c2)C(N)=O)NC1=O`, the affinity, expressed as Ki, was 93 nM. This counts as double-digit nanomolar.
